Square brackets hold non-standard residues; d marks the D form. Peptide text beside a SMILES is read from it. * marks the point of attachment. NMeF = CN[C@@H](Cc1ccccc1)C(=O)O; dNMeF = CN[C@H](Cc1ccccc1)C(=O)O; Cha = N[C@@H](CC1CCCCC1)C(=O)O; NMeL = CN[C@@H](CC(C)C)C(=O)O; dNMeL = CN[C@H](CC(C)C)C(=O)O; dNMeV = CN[C@@H](C(=O)O)C(C)C; NMeV = CN[C@H](C(=O)O)C(C)C; dAbu = CC[C@@H](N)C(=O)O; Cbz = O=C(OCc1ccccc1)*; Bn = c1ccc(C*)cc1; Sar = CNCC(=O)O
Columns and labels:
[1] = Cytotoxicity against human PL45 cells after 56 hrs by [3H]thymidine uptake assay; assay type: functional
In short: (§1)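 Cells seeded at 2000–2500/well in DMEM with L-glutamine, 10% FBS and 1% penicillin-streptomycin. […] After 56 h, 3H-thymidine was added for 16 h more (72 h total), then cells were harvested and counted (CPM). Inhibition = 1 − CPM treated/DMSO; IC50 taken from curves, mean and SEM.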

[2] = system: BXPC-3; assay: Cytotoxicity against human BxPC3 cells after 56 hrs by [3H]thymidine uptake assay; assay type: functional; in short: as §1

SMILES | growth inhibition (GI) [1] | growth inhibition (GI) [2]
CC(C)C[C@@H]1NC(=O)[C@H](Cc2ccccc2)NC(=O)[C@H](CC(C)C)NC(=O)[C@@H](C(C)C)NC(=O)[C@H](CCCCNC(=O)OCc2ccccc2)NC1=O (cyclo(FLK(Cbz)[dV]L)) | 0% | 29%
CC(C)C[C@@H]1NC(=O)[C@H](Cc2ccccc2)NC(=O)[C@H](CC(C)C)NC(=O)[C@@H](C(C)C)N(C)C(=O)[C@H](CC(C)C)NC1=O | 29% | 34%
CC(C)C[C@@H]1NC(=O)[C@H](C(C)C)N(C)C(=O)[C@H](CC(C)C)NC(=O)[C@H](CC(C)C)N(C)C(=O)[C@H](Cc2ccccc2)NC1=O (cyclo(F[NMeL]L[NMeV]L)) | 0% | 0%
CC(C)C[C@@H]1C(=O)N[C@H](CC(C)C)C(=O)N[C@H](C(C)C)C(=O)N[C@H](CC(C)C)C(=O)N[C@H](Cc2ccccc2)C(=O)N1C | 43% | 33%
CC(C)C[C@@H]1NC(=O)[C@H](CC(C)C)NC(=O)[C@@H](Cc2ccccc2)NC(=O)[C@H](CC(C)C)NC(=O)[C@@H](C(C)C)NC1=O | 41% | 7%
CC(C)C[C@@H]1NC(=O)[C@H](Cc2ccccc2)NC(=O)[C@@H](Cc2ccccc2)N(C)C(=O)[C@H](C(C)C)NC(=O)[C@H](CCCCNC(=O)OCc2ccccc2)NC1=O (cyclo(FLK(Cbz)V[dNMeF])) | 44% | 0%
CC(C)C[C@@H]1NC(=O)[C@H](CC(C)C)NC(=O)[C@@H](Cc2ccccc2)NC(=O)[C@H](CC(C)C)NC(=O)[C@H](C(C)C)NC1=O | 22% | 55%
CC(C)C[C@@H]1NC(=O)[C@H](CC(C)C)NC(=O)[C@H](Cc2ccccc2)N(C)C(=O)[C@H](CC(C)C)NC(=O)[C@H](C(C)C)NC1=O (cyclo([NMeF]LLVL)) | 30% | 33%
CC(C)C[C@H]1NC(=O)[C@@H](Cc2ccccc2)NC(=O)[C@@H](CC(C)C)NC(=O)[C@@H](C(C)C)N(C)C(=O)[C@@H](CC(C)C)NC1=O | 6% | 31%
CC(C)C[C@@H]1NC(=O)[C@H](COCc2ccccc2)NC(=O)[C@@H](Cc2ccccc2)NC(=O)[C@@H](CC(C)C)NC(=O)[C@@H](C(C)C)NC1=O | 30% | 43%
CC(C)C[C@@H]1NC(=O)[C@H](Cc2ccccc2)NC(=O)[C@@H](Cc2ccccc2)N(C)C(=O)[C@@H](C(C)C)NC(=O)[C@H](CC(C)C)NC1=O | 55% | 4%
CC(C)C[C@@H]1C(=O)N[C@H](CC(C)C)C(=O)N(C)[C@H](C(C)C)C(=O)N[C@H](CC(C)C)C(=O)N[C@H](Cc2ccccc2)C(=O)N1C (cyclo([dF][dNMeL][dL][dNMeV][dL])) | 0% | 25%
CC(C)C[C@@H]1NC(=O)[C@@H](Cc2ccccc2)NC(=O)[C@H](C(C)C)NC(=O)[C@@H](CC(C)C)NC(=O)[C@@H](CC(C)C)NC1=O (cyclo(L[dL][dL]V[dF])) | 21% | 23%
CC(C)C[C@@H]1NC(=O)[C@H](C(C)C)NC(=O)[C@H](CC(C)C)NC(=O)[C@@H](CC(C)C)NC(=O)[C@H](Cc2ccccc2)NC1=O | 29% | 29%
CC(C)C[C@@H]1NC(=O)[C@H](CC(C)C)NC(=O)[C@@H](Cc2ccccc2)NC(=O)[C@@H](CC(C)C)NC(=O)[C@@H](C(C)C)NC1=O | 44% | 42%
CC(C)C[C@@H]1NC(=O)[C@H](Cc2ccccc2)NC(=O)[C@H](CC(C)C)NC(=O)[C@H](C(C)C)N(C)C(=O)[C@H](CC(C)C)NC1=O | 20% | 28%
CC(C)[C@@H]1NC(=O)[C@H](Cc2ccccc2)NC(=O)[C@H](C(C)C)NC(=O)[C@@H](C(C)C)NC(=O)[C@H](C(C)C)NC1=O (cyclo(FVV[dV]V)) | 25% | 11%
CC(C)C[C@@H]1NC(=O)[C@H](Cc2ccccc2)NC(=O)[C@H](CC(C)C)NC(=O)[C@@H](C(C)C)N(C)C(=O)[C@H](CC2CCCCC2)NC1=O (cyclo([Cha][dNMeV]LFL)) | 30% | 49%
CC(C)C[C@@H]1NC(=O)[C@H](Cc2ccccc2)NC(=O)[C@@H](Cc2ccccc2)N(C)C(=O)[C@H](C(C)C)NC(=O)[C@H](CCCCN)NC1=O (cyclo(FLKV[dNMeF])) | 26% | 30%
CC(C)[C@@H]1NC(=O)[C@H](Cc2ccccc2)NC(=O)[C@H](C(C)C)NC(=O)[C@@H](CO)NC(=O)[C@H](C(C)C)NC1=O (cyclo(FVV[dS]V)) | 18% | 20%
CC(C)C[C@@H]1NC(=O)[C@H](C(C)C)NC(=O)[C@H](CC(C)C)N(C)C(=O)[C@H](CC(C)C)NC(=O)[C@H](Cc2ccccc2)NC1=O (cyclo(FL[NMeL]VL)) | 23% | 52%

SMILES | growth inhibition (GI) [1] | growth inhibition (GI) [2]
CC(C)C[C@@H]1NC(=O)[C@H](Cc2ccccc2)NC(=O)[C@@H](CC(C)C)N(C)C(=O)[C@@H](C(C)C)N(C)C(=O)[C@H](CC(C)C)NC1=O (cyclo(FLL[dNMeV][dNMeL])) | 22% | 0%
CC(C)C[C@@H]1NC(=O)[C@H](C(C)C)NC(=O)[C@H](CC(C)C)NC(=O)[C@@H](CC(C)C)N(C)C(=O)[C@H](Cc2ccccc2)NC1=O | 49% | 43%
CC[C@H]1NC(=O)[C@H](CC(C)C)NC(=O)[C@H](CC(C)C)NC(=O)[C@H](Cc2ccccc2)NC(=O)[C@H](CC(C)C)NC1=O (cyclo(FLL[dAbu]L)) | 12% | 17%
CC(C)[C@@H]1NC(=O)[C@H](CC2CCCCC2)NC(=O)[C@H](COCc2ccccc2)NC(=O)[C@H](Cc2ccccc2)NC(=O)[C@@H](Cc2ccccc2)N(C)C1=O | 40% | 44%
CC(C)C[C@@H]1NC(=O)[C@H](Cc2ccccc2)NC(=O)[C@H](CC(C)C)NC(=O)[C@@H](Cc2ccccc2)NC(=O)[C@H](CC(C)C)NC1=O (cyclo(FLL[dF]L)) | 33% | 8%
CC(C)C[C@@H]1NC(=O)[C@H](C)NC(=O)[C@H](CC(C)C)NC(=O)[C@H](CC(C)C)NC(=O)[C@H](Cc2ccccc2)NC1=O (cyclo(ALFLL)) | 18% | 20%
CC(C)C[C@@H]1C(=O)N[C@H](CC(C)C)C(=O)N[C@H](C(C)C)C(=O)N(C)[C@H](CC(C)C)C(=O)N[C@H](Cc2ccccc2)C(=O)N1C | 6% | 33%
CC(C)C[C@@H]1NC(=O)[C@H](CC(C)C)NC(=O)[C@@H](Cc2ccc(O)cc2)NC(=O)[C@H](CC(C)C)NC(=O)[C@H](C(C)C)NC1=O (cyclo(LLVL[dY])) | 11% | 35%
CC(C)C[C@@H]1NC(=O)[C@H](Cc2ccccc2)NC(=O)[C@@H](Cc2ccccc2)NC(=O)[C@H](C(C)C)NC(=O)[C@H](CC(C)C)NC1=O | 39% | 55%
CC(C)C[C@@H]1NC(=O)[C@H](Cc2ccccc2)NC(=O)[C@H](CC(C)C)NC(=O)[C@@H](CO)NC(=O)[C@H](CC(C)C)NC1=O (cyclo(FLL[dS]L)) | 25% | 22%
CC(C)C[C@@H]1NC(=O)[C@H](C(C)C)N(C)C(=O)[C@H](CC(C)C)NC(=O)[C@@H](Cc2ccccc2)NC(=O)[C@H](Cc2ccccc2)NC1=O | 21% | 3%
CC(C)[C@@H]1NC(=O)[C@H](Cc2ccccc2)NC(=O)[C@@H](COCc2ccccc2)NC(=O)[C@H](C(C)C)NC(=O)[C@H](C(C)C)NC1=O (cyclo(FVVV[dS](Bn))) | 28% | 17%
CC(C)C[C@@H]1NC(=O)CN(C)C(=O)[C@H](Cc2ccccc2)NC(=O)[C@H](C(C)C)NC(=O)[C@@H](C(C)C)NC1=O (cyclo(F[Sar]L[dV]V)) | 0% | 22%
CC(C)C[C@@H]1NC(=O)[C@H](C(C)C)NC(=O)[C@H](CCCCNC(=O)OCc2ccccc2)NC(=O)[C@H](CC(C)C)N(C)C(=O)[C@H](Cc2ccccc2)NC1=O (cyclo(F[NMeL]K(Cbz)VL)) | 36% | 35%
CC(C)C[C@@H]1NC(=O)[C@H](C(C)C)NC(=O)[C@H](CC(C)C)N(C)C(=O)[C@@H](CC(C)C)NC(=O)[C@H](Cc2ccccc2)NC1=O (cyclo(F[dL][NMeL]VL)) | 25% | 71%
CC(C)C[C@@H]1NC(=O)[C@H](Cc2ccccc2)NC(=O)[C@@H](CO)NC(=O)[C@H](C(C)C)NC(=O)[C@H](CC(C)C)NC1=O (cyclo(FLLV[dS])) | 32% | 25%
CC(C)C[C@H]1NC(=O)[C@@H](Cc2ccccc2)NC(=O)[C@@H](CC(C)C)NC(=O)[C@@H](C(C)C)NC(=O)[C@@H](CC(C)C)NC1=O | 17% | 30%
CC(C)[C@@H]1NC(=O)[C@H](Cc2ccccc2)NC(=O)[C@@H](CO)NC(=O)[C@H](C(C)C)NC(=O)[C@H](C(C)C)NC1=O (cyclo(FVVV[dS])) | 7% | 13%
CC(C)C[C@@H]1NC(=O)[C@@H](Cc2ccccc2)NC(=O)[C@H](CC(C)C)NC(=O)[C@@H](C(C)C)N(C)C(=O)[C@H](CC(C)C)NC1=O | 36% | 31%
CC(C)C[C@@H]1NC(=O)[C@H](C(C)C)N(C)C(=O)[C@@H](CCCCNC(=O)OCc2ccccc2)NC(=O)[C@@H](Cc2ccccc2)NC(=O)[C@H](Cc2ccccc2)NC1=O | 65% | 55%
CC(C)C[C@@H]1NC(=O)[C@H](Cc2ccccc2)NC(=O)[C@@H](CC(C)C)NC(=O)[C@@H](C(C)C)NC(=O)[C@H](CC(C)C)NC1=O | 41% | 33%
